PTEN del growth: growth suppression of PTEN-null HCT116, primary screen, cell-based, CellTiter-Glo. viability, % at 10 µM. HCT116 PTEN-null viability, 60 h; hits give low values. 1.2% of 140,000 active;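 active means viability at or below a set limit, 4 SD under the median of all tested compounds, cut at about 3.7% in these data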;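 further: PTEN knockout HCT116 line with beta catenin targeted HCT116 as companion control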
HUVEC prolif 384: inhibitors of HUVEC proliferation, primary screen, cell-based, 384-well; CellTiter-Glo luminescence, 72 h; hits give low values; viability, % at 10 µM (by protocol); 1.1% of 86,000 active; AID 648, 2007;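 active means viability at or below 30%; inactive means viability above 30%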
H69AR growth 86K: proliferation blockers of H69AR lung cancer cells, primary screen, cell-based, human, 86K library; viability, % at 10 µM; H69AR lung tumor viability, ATP luminescence, 72 h; hits give low values; 6% of 85,000 active;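 active means viability at or below 40%; inactive means viability above 40%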;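 further: multidrug resistant small cell line overexpressing MRP-1 efflux transporter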
Fibroblast inh: antiproliferative effect on LL 47 fibroblasts – human, LL 47 cells, CellTiter-Glo luminescence, primary screen | LL 47 human lung fibroblast viability, ATP luminescence; hits give low values | viability, % at 10 µM | 1.1% of 85,000 active;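 active means viability at or below 50% in the single dose screen; inactive means viability above 50%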;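 further: compound exposure lasted 72 h before the ATP readout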
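Test system: LL 47 human lung fibroblasts / Quantity: 1,150 cells in each well / Medium: IMEM growth medium with 15% fetal bovine serum / Incubation: 72 h compound exposure at 37 °C after overnight plating / Detection: CellTiter-Glo luminescence measuring cellular ATP / Read-out: % viability versus median cells-only luminescence / Benchmarks: cell-only wells, no compound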
HCT116 bCat-KO: primary screen for growth suppressors in beta-catenin knockout HCT116 cells (colon tumor, human); viability, % at 10 µM; 1.5% of 140,000 active; HCT116 beta-catenin knockout viability, CellTiter-Glo, 60 h; hits give low values;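 active means viability at or under a set limit, the compound median less 4 SD, cut at about 6% in these data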
A number is an active result; i = inactive; nt = no result given. This excerpt belongs to a sample that is enriched for hits.

SMILES	PTEN del growth	HUVEC prolif 384	H69AR growth 86K	Fibroblast inh	HCT116 bCat-KO
O=C(c1ccco1)N1CCN(C(c2ccccc2Cl)c2nnnn2Cc2cccs2)CC1 (stereo not drawn)	i	i	32.7	i	i
CCOc1cc(NC(=O)c2ccco2)c(OCC)cc1NC(=O)COc1ccccc1C	nt	i	20	i	nt
O=C(CSc1nnc(-c2ccncc2)n1-c1ccc(F)cc1)NNC(=O)c1cccc(O)c1	i	nt	nt	nt	i
CCOC(=O)c1cnn(-c2nc3sc4c(c3c(=O)[nH]2)CCCC4)c1N	nt	i	29.5	45.1	nt
CCCCNc1c2c(nc3c(-c4ccccc4)c(C)nn13)CCC2	i	i	27	i	i
O=C(CSc1ncnc2sc3c(c12)CCCCC3)NCc1ccco1	i	i	27.4	i	i
COc1cccc(/C=N/n2cnc3ccccc32)c1OC	i	i	30	i	i
CCOC(=O)c1c(CN2CCN(c3ccccc3)CC2)oc2ccc(O)cc12	i	27	31	i	i
CCn1cc(C(=O)Nc2ccc(OC)c(S(=O)(=O)N3CCCCC3)c2)c(=O)c2ccc(C)nc21	i	nt	nt	nt	i
COc1ccc2[nH]c(=O)c(CN(Cc3ccco3)C(=O)c3ccccc3)cc2c1	i	i	i	i	i
CN(C)c1ccc(C(=O)c2ccc(N(C)C)c(N)c2)cc1N	i	i	21.6	i	i
Cc1occc(=O)c1OC(=O)Nc1ccc(Cl)c(Cl)c1	i	nt	nt	nt	i
S=c1[nH]nc(-c2ccccn2)n1/N=C/c1ccc(Br)s1	i	nt	nt	nt	i
Cc1cc2nc(-c3ccc(SCC(=O)N4CCc5ccccc54)nc3)[nH]c2cc1C	1.0	nt	nt	nt	0.8
COc1ccc(CNC(NC(=O)c2ccccc2)(C(F)(F)F)C(F)(F)F)cc1	i	nt	nt	nt	i
COc1ccc(/C=C/c2ccncc2)c2ccccc12	i	i	14	i	i
Cc1cc[n+]2cc(-c3cccc([N+](=O)[O-])c3)c(-c3cccc([N+](=O)[O-])c3)cc2c1	i	nt	nt	nt	i
Cc1nc(NC2=NCN(CCCN3CCOCC3)CN2)nc2c(C)cccc12	i	i	2.3	28	i
Cn1c(O)c(C(C#N)=C2N=c3ccccc3=N2)c2ccccc21	i	i	14	i	i
Cc1c(C(=O)NC2CC2)oc2ccc(S(=O)(=O)N3CCCCCC3)cc12	i	i	i	i	i
CCN1CCN(c2nc3ccccc3nc2C(C#N)C(=O)OC2CCCCC2)CC1 (stereo not drawn)	i	i	i	i	i
Cn1c(C(=O)N2CCN(Cc3ccc4c(c3)OCO4)CC2)cc2c(=O)n(C)c3ccccc3c21	i	i	38	i	i
CCCc1cc(C(N)=O)c(NC(C)=O)s1	i	i	39.9	i	i
CCCOc1ccccc1C1CC(=O)NC2=C1C(=O)CCC2 (stereo not drawn)	i	i	i	i	i
O=C(C1CCC(CNS(=O)(=O)c2cccc3nsnc23)CC1)N1CC=C(c2ccccc2)CC1 (stereo not drawn)	i	i	39	i	i
SMILES	PTEN del growth	HUVEC prolif 384	H69AR growth 86K	Fibroblast inh	HCT116 bCat-KO
CCOc1cccc(CNc2ccc(O)cc2)c1OCc1ccc(Cl)cc1	1.9	nt	nt	nt	0.8
COCCn1c(COc2ccc(C)cc2)nc2ccccc21	i	i	i	i	i
COc1ccc(/C=N/Nc2nnc(-c3ccccc3)c(=O)[nH]2)cc1	2.9	nt	nt	nt	4.5
CC(=O)Nc1sc(NC(=O)c2ccccc2)nc1-c1cccs1	i	i	i	i	i
Cc1ccc(S(=O)(=O)ON2C(=O)c3ccccc3C2=O)c(C)c1	i	nt	nt	nt	i
O=Cc1ccccc1OCCOc1ccccc1C=O	i	i	23.2	i	i
CC(C)CCn1c(-c2nonc2N)nc2ccccc21	i	i	11	i	i
Cc1cc(NC(=O)C2CCCCC2)nc2c1c(=O)oc1ccccc12	i	nt	nt	nt	i
COC(=O)CSC1=C(C#N)C(=O)NC(c2ccccc2)S1 (stereo not drawn)	i	28	1.3	7.4	i
Cc1ccc(-c2nnc(N3CCN(C(=O)c4ccco4)CC3)c3ccccc23)cc1	i	i	i	i	i
O=C(Nc1ccccc1)c1ccc(NCc2ccco2)c(S(=O)(=O)N2CCOCC2)c1	i	i	39	i	i
